Results from ChEMBL document CHEMBL1122570, “Studies on 1,2,3-triazoles. 10. Synthesis and antiallergic properties of 9-oxo-1H,9H-benzothiopyrano[2,3-d]-1,2,3-triazoles and their S-oxides” (1984).

What follows are molecules tested on Rattus norvegicus (assay: Compound was evaluated for its antiallergic activity in rat passive cutaneous anaphylaxis (PCA) test by the intravenous administration.).
Assay type: functional
Method in brief: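 Male Sprague–Dawley rats (250–300 g) sensitized intradermally on shaved backs with six twofold dilutions (typically 1:4–1:128) of rat anti-ovalbumin serum in 0.9% saline. After 72 h, compound given iv to groups of six just before iv challenge with 1% ovalbumin plus pontamine sky-blue. Killed at 20 min and wheal diameters measured. Inhibition computed against vehicle controls; ED50 from log-dose regression with 95% confidence limits.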

O=C1c2ccccc2S(=O)(=O)c2[nH]nnc21 and Cc1ccc2c(c1)C(=O)c1[nH]nnc1S2(=O)=O are within 1.5-fold of each other in ED50: 6.14 mg/kg for the first, 5.88 mg/kg for the second.

O=c1c2ccccc2[s+]([O-])c2[nH]nnc12 (stereo not given) and Oc1c2nnnc-2sc2ccccc12 are within 1.5-fold of each other in ED50: 1.23 mg/kg for the first, 1.43 mg/kg for the second.

First: Cc1cc2c(cc1C)S(=O)(=O)c1nn[nH]c1C2=O
Second: Cc1ccc2c(c1C)C(=O)c1[nH]nnc1S2(=O)=O
The ED50 of the first is lower: 0.6 mg/kg for the first, over 1 mg/kg for the second.

Compared with Cc1ccc2sc3nnnc-3c(O)c2c1C, Cc1cc2sc3nnnc-3c(O)c2cc1C is 7.4-fold lower in ED50: 3.18 mg/kg for the first, 0.43 mg/kg for the second.

Compared with COc1ccc2sc3nnnc-3c(O)c2c1, Cc1ccc2sc3nnnc-3c(O)c2c1 is 7.2-fold higher in ED50: 1.59 mg/kg for the first, 11.4 mg/kg for the second.
